Active and inactive are the calls of the source. The calls are words filed in the database; no cut-off is given here.
Tests used:
LLC-MK2 [1] = assay: Cytotoxicity against monkey LLC-MK2 cells assessed as effect on DNA synthesis at 4 ug/ml; format: cell-based, Macaca mulatta; details: rhesus monkey
In short: (§1)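 Uninfected confluent monolayers were exposed to 4 μg/ml or left untreated. Viability was assessed by dye exclusion and MTT assay. DNA and RNA synthesis were measured by 48 h labelling with 10 μCi/ml [3H]thymidine or [3H]uridine, followed by counting of trichloroacetic acid-insoluble radioactivity.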

Influenza A virus [2] = assay: Antiviral activity against Influenza A virus/parrot/Ulster/73(H7N1) infected in MDCK cells assessed as of reduction in optical density values at 4 ug/ml using human RBCs by hemadsorption assay; format: functional, organism-based; details: A/parrot/Ulster/73(H7N1), Erythrocyte
Influenza A virus [3] = assay: microbe, parasite or virus in culture; format: functional; details: LLC-MK2, 4 h
MDCK [4] = assay: Cytotoxicity against MDCK cells assessed as effect on RNA synthesis at 4 ug/ml; format: cell-based, Canis lupus familiaris; details: dog; in short: as §1
Influenza A virus [5] = assay: Antiviral activity against Influenza A virus/NWS/1933(H1N1) infected in BALB/c mouse assessed as reduction in mortality rate at 100 ug, ip administered once daily for 10 days and dosed 30 mins post infection relative to untreated control; format: functional, Influenza A virus (A/NWS/1933(H1N1))
In short: (§2)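 BALB/c males, 4 weeks old, about 20 g, 10 per group, randomised. Daily i.p. treatment (50 or 100 μg/mouse, or 2 mg/mouse) in 100 μl 0.9% NaCl, starting 30 min after intranasal challenge and repeated for the next 10 days. Placebo was diluent. Mortality rate ratio versus placebo was derived by proportional hazards regression, with 95% CI.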

Influenza A virus [6] = assay: microbe, parasite or virus in culture; format: functional; details: LLC-MK2, 6 h
Influenza A virus [7] = assay: Antiviral activity against Influenza A virus/NWS/1933(H1N1) infected in BALB/c mouse assessed reduction in viral load in lung at 100 ug, ip measured after 6 days postinfection relative to untreated control; format: functional, Influenza A virus (A/NWS/1933(H1N1))
In short: (§3)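 Groups of 5 infected BALB/c mice, dosed i.p. daily, were killed on day 6 p.i. Each lung was weighed and homogenised in RPMI 1640. Titre was by TCID50 on MDCK monolayers: 10-fold dilutions, eight wells each, 3 days, cytopathic effect scored. Expressed per gram of lung; five homogenates per group, mean ± SD.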

Influenza A virus [8] = assay: microbe, parasite or virus in culture; format: functional; details: LLC-MK2, 8 h
Influenza A virus [9] = assay: Antiviral activity against Influenza A virus/NWS/1933(H1N1) infected in BALB/c mouse assessed as survival rate at 100 ug, ip administered once daily for 10 days and dosed 30 mins post infection; format: functional, Influenza A virus (A/NWS/1933(H1N1))
In short: (§4)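 Male BALB/c mice, 4 weeks old, 10 per group. Given i.p. in 100 μl 0.9% NaCl once daily from 30 min post-challenge through the next 10 days; diluent for placebo. Survival was checked daily for 30 days, and day-30 survivors were counted as cured. Curves were compared by log-rank test. Four experiments were run.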

Influenza A virus [10] = assay: microbe, parasite or virus in culture; format: functional; details: LLC-MK2, 6 h; remark: listed apart in the source
Influenza A virus [11] = assay: microbe, parasite or virus in culture; format: functional; details: LLC-MK2, 8 h; remark: listed apart in the source
Influenza A virus [12] = assay: Antiviral activity against Influenza A virus/NWS/1933(H1N1) infected in BALB/c mouse assessed reduction in viral load in lung at 50 ug, ip measured after 6 days postinfection relative to untreated control; format: functional, organism-based; details: Influenza A virus (A/NWS/1933(H1N1)); in short: as §3
Influenza A virus [13] = assay: microbe, parasite or virus in culture; format: functional; details: LLC-MK2, 2 h
Mus musculus [14] = assay: Toxicity in Influenza A virus/NWS/1933(H1N1) infected in BALB/c mouse assessed as weight loss at 100 ug, ip administered once daily for 10 days and dosed 30 mins post infection; format: organism-based; details: in vivo
Influenza A virus [15] = assay: microbe, parasite or virus in culture; format: functional; details: LLC-MK2, 4 h; remark: listed apart in the source
MDCK [16] = assay: Cytotoxicity against MDCK cells assessed as effect on DNA synthesis at 4 ug/ml; format: cell-based, Canis lupus familiaris; details: dog; in short: as §1
Influenza A virus [17] = assay: microbe, parasite or virus in culture; format: functional; details: LLC-MK2, 2 h; remark: listed apart in the source
Mus musculus [18] = assay: Toxicity in Influenza A virus/NWS/1933(H1N1) infected BALB/c mouse assessed as incidence of mouse death at 100 ug, ip administered once daily for 10 days and dosed 30 mins post infection; format: organism-based; details: in vivo
Influenza A virus [19] = assay: microbe, parasite or virus in culture; format: functional; details: LLC-MK2, 8 h; remark: listed apart in the source
Influenza A virus [20] = assay: Antiviral activity against Influenza A virus/NWS/1933(H1N1) infected in BALB/c mouse assessed as reduction in mortality rate at 50 ug, ip administered once daily for 10 days and dosed 30 mins post infection relative to untreated control; format: functional, organism-based; details: Influenza A virus (A/NWS/1933(H1N1)); in short: as §2
Mus musculus [21] = assay: Toxicity in Influenza A virus/NWS/1933(H1N1) infected in BALB/c mouse assessed as effect on motor activity at 100 ug, ip administered once daily for 10 days and dosed 30 mins post infection; format: organism-based; details: in vivo
Influenza A virus [22] = assay: microbe, parasite or virus in culture; format: functional; details: LLC-MK2, 6 h; remark: listed apart in the source
Influenza A virus [23] = assay: microbe, parasite or virus in culture; format: functional; details: LLC-MK2, 6 h; remark: listed apart in the source
MDCK [24] = assay: Cytotoxicity against MDCK cells assessed as effect on cell viability at 4 ug/ml; format: cell-based, Canis lupus familiaris; details: dog; in short: as §1
LLC-MK2 [25] = assay: Cytotoxicity against monkey LLC-MK2 cells assessed as effect on RNA synthesis at 4 ug/ml; format: cell-based, Macaca mulatta; details: rhesus monkey; in short: as §1
LLC-MK2 [26] = assay: Cytotoxicity against monkey LLC-MK2 cells assessed as effect on cell viability at 4 ug/ml; format: cell-based, Macaca mulatta; details: rhesus monkey; in short: as §1
Influenza A virus [27] = assay: microbe, parasite or virus in culture; format: functional, organism-based; details: LLC-MK2, 24 h
Influenza A virus [28] = assay: microbe, parasite or virus in culture; format: functional; details: LLC-MK2, 8 h; remark: listed apart in the source
Influenza A virus [29] = assay: microbe, parasite or virus in culture; format: functional; details: LLC-MK2, 6 h; remark: listed apart in the source
Influenza A virus [30] = assay: Antiviral activity against Influenza A virus/parrot/Ulster/73(H7N1) infected in LLC-MK2 cells assessed as of reduction in optical density values at 4 ug/ml using human RBCs by hemadsorption assay; format: functional, organism-based; details: A/parrot/Ulster/73(H7N1), Erythrocyte
Influenza A virus [31] = assay: Antiviral activity against Influenza A virus/NWS/1933(H1N1) infected in BALB/c mouse assessed as survival rate at 50 ug, ip administered once daily for 10 days and dosed 30 mins post infection; format: functional, organism-based; details: Influenza A virus (A/NWS/1933(H1N1)); in short: as §4
Influenza A virus [32] = assay: Antiviral activity against Influenza A virus/NWS/1933(H1N1) infected in BALB/c mouse assessed as survival rate at 2 mg, ip administered once daily for 10 days and dosed 30 mins post infection; format: functional, Influenza A virus (A/NWS/1933(H1N1)); in short: as §4
Influenza A virus [33] = assay: Antiviral activity against Influenza A virus/NWS/1933(H1N1) infected in BALB/c mouse assessed as reduction in mortality rate at 2 mg, ip administered once daily for 10 days and dosed 30 mins post infection relative to untreated control; format: functional, Influenza A virus (A/NWS/1933(H1N1)); in short: as §2

H-AKVTMTCSAS-OH
Activity (LLC-MK2 [1]): Non-toxic | inhibition (Influenza A virus [2]): Active | inhibition at 4 µg/mL (Influenza A virus [3]): 45.1% | Activity (MDCK [4]): Non-toxic | inhibition (INH) (Influenza A virus [5]): 72% | inhibition at 4 µg/mL (Influenza A virus [6]): 86.1% | fold change (FC) (Influenza A virus [7]): 2 | inhibition at 4 µg/mL (Influenza A virus [8]): 93.6% | Survival (Influenza A virus [9]): 50% | inhibition at 4 µg/mL (Influenza A virus [10]): 65.2% | inhibition at 4 µg/mL (Influenza A virus [11]): 71.2% | Activity (Influenza A virus [12]): Active | inhibition at 4 µg/mL (Influenza A virus [13]): 96.3% | Activity (Mus musculus [14]): Non-toxic | inhibition at 4 µg/mL (Influenza A virus [15]): 62.4% | Activity (MDCK [16]): Non-toxic | inhibition at 4 µg/mL (Influenza A virus [17]): 59.1% | Activity (Mus musculus [18]): Non-toxic | inhibition at 4 µg/mL (Influenza A virus [19]): 26.8% | Activity (Influenza A virus [20]): inactive | Activity (Mus musculus [21]): Non-toxic | inhibition at 4 µg/mL (Influenza A virus [22]): 76.9% | inhibition at 4 µg/mL (Influenza A virus [23]): 49.7% | Activity (MDCK [24]): Non-toxic | Activity (LLC-MK2 [25]): Non-toxic | Activity (LLC-MK2 [26]): Non-toxic | EC50 (Influenza A virus [27]): 2690 nM | inhibition at 4 µg/mL (Influenza A virus [28]): 46.5% | inhibition at 4 µg/mL (Influenza A virus [29]): 88.9% | inhibition (Influenza A virus [30]): Active | Activity (Influenza A virus [31]): inactive

NC12CC3CC(CC(C3)C1)C2 [AMANTADINE]
Survival (Influenza A virus [32]): 50% | inhibition (INH) (Influenza A virus [33]): 77%

Reference: ChEMBL document CHEMBL1687715, “Therapeutic activity of an anti-idiotypic antibody-derived killer peptide against influenza A virus experimental infection” (Antimicrob Agents Chemother, 2008)
